Results taken from ChEMBL document CHEMBL3414472, “Synthesis, SAR, and series evolution of novel oxadiazole-containing 5-lipoxygenase activating protein inhibitors: discovery of 2-[4-(3-{(r)-1-[4-(2-amino-pyrimidin-5-yl)-phenyl]-1-cyclopropyl-ethyl}-[1,2,4]oxadiazol-5-yl)-pyrazol-1-yl]-N,N-dimethyl-acetamide (BI 665915)” (J Med Chem, 2015).

Tests used:
[1] = Fraction unbound in human plasma by equilibrium dialysis method; assay type: ADME, cell-free
How it was run: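 Unbound fraction in human plasma determined by equilibrium dialysis, in duplicate.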

[2] = Efflux ratio of permeability across human Caco2 cells; assay type: ADME, cell-based; settings: Caco-2
How it was run: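 Caco-2 cells were seeded at 1-2 x 10^5 cells/cm2 on 0.4 µm PET filter inserts and cultured 10 to 25 days. Compound in HTP-4 transport buffer was added to the apical or basolateral donor side for A-B or B-A transport. Donor and receiver samples were taken up to 2 h and measured by LC/MS/MS. Each value is from duplicate 6-timepoint curves (0 to 2 h).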

CYP3A4 = CYP3A4 (Homo sapiens, UniProt P08684); experiment: Induction of CYP3A4 in human hepatocytes using midazolam as substrate assessed as formation of 1'-hydroxymidazolam up to 30 uM preincubated for 48 hrs followed by substrate addition measured up to 120 mins relative to control; assay type: ADME, cell-based, Hepatocyte; settings: probe midazolam, read-out: FC
CYP3A4, sequence (P08684 whole entry): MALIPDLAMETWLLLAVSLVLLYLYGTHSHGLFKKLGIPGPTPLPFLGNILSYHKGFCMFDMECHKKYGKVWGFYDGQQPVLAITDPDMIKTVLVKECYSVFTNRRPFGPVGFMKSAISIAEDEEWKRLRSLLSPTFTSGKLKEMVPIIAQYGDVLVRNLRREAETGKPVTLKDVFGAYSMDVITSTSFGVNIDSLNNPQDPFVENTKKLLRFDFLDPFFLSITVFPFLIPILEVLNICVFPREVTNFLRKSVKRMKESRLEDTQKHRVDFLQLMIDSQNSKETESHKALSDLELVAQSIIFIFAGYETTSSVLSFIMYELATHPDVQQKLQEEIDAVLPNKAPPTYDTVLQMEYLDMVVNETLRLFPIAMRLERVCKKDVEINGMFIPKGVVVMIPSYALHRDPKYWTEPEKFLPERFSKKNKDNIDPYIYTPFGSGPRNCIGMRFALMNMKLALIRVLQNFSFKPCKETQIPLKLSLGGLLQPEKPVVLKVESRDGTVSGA
How it was run: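 Freshly plated, sandwich-cultured, single-donor human hepatocytes were exposed to compound or rifampicin (25 µM) for 48 h, with medium and dosing agent renewed every 24 h. The linear slope of 1'-hydroxymidazolam formation over time (to 120 min) was determined. Fold induction is the compound slope divided by the solvent control slope.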

[3] = Volume of distribution at steady state in rat at 1 mg/kg, iv and 10 mg/kg, po; assay type: ADME, organism-based; settings: in vivo, read-out: Vdss
How it was run: (§1)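 iv 1 mg/kg in 70 % PEG; po 10 mg/kg as suspension in 0.5 % methyl cellulose/0.015 % Tween. Blood sampled at 11 timepoints (0, 5, 15, 30 min, 1, 2, 4, 6, 8, 12, 24 h) per dose; mean of n = 3. Clearance expressed as percent of hepatic blood flow.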

[4] = Mean residence time in dog at 1 mg/kg, iv; assay type: ADME, organism-based, Canis lupus familiaris; design: dose 1 mg/kg, route intravenous; settings: in vivo; how it was run: as §1
Cynomolgus monkey = experiment: Clearance in cynomolgus monkey at 1 mg/kg, iv and 10 mg/kg, po relative to hepatic blood flow; assay type: ADME, organism-based, Macaca fascicularis, Liver; settings: in vivo; how it was run: as §1
[5] = Oral bioavailability in cynomolgus monkey at 10 mg/kg; assay type: ADME, organism-based, Macaca fascicularis; settings: in vivo; how it was run: as §1
[6] = Plasma concentration in C57BL/6 mouse at 100 mg/kg, po after 2 hrs; assay type: ADME, organism-based; design: dose 100 mg/kg, route oral
Mus musculus [7] = experiment: In vivo inhibition of FLAP in C57BL/6 mouse assessed as LTB4 production in calcimycin-stimulated whole blood at 1 mg/kg, po after 2 hrs by ELISA (reference value: 100 +/- 13.3%); assay type: functional; design: scale not given: the % may be the effect or the level left
Mus musculus [8] = experiment: In vivo inhibition of FLAP in C57BL/6 mouse assessed as LTB4 production in calcimycin-stimulated whole blood at 100 mg/kg, po after 2 hrs by ELISA (reference value: 100 +/- 13.3%); assay type: functional; design: scale not given: the % may be the effect or the level left
Cytochrome P450 2C9 = Cytochrome P450 2C9 (Homo sapiens, UniProt P11712); experiment: Inhibition of CYP2C9 in human liver microsomes using dichlofenac as substrate preincubated for 10 mins followed by NADPH addition measured after 6 mins; assay type: ADME
Cytochrome P450 2C9, sequence (P11712 whole entry): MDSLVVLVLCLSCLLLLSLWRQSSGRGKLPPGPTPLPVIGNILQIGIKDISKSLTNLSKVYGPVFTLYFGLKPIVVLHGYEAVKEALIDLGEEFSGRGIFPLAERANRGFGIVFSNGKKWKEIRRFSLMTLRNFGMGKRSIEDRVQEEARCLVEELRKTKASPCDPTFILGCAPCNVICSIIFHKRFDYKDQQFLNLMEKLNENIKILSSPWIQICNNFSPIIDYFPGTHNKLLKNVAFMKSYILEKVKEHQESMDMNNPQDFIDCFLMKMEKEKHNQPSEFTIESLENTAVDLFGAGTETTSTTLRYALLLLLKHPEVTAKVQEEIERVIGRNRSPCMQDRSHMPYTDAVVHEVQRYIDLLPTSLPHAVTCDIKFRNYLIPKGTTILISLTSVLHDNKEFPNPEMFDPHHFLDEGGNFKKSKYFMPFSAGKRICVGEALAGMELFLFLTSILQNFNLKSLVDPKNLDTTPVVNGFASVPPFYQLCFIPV
How it was run: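 Human liver microsomes (0.05 mg/mL protein) with cocktail substrates: 4 µM diclofenac (2C9), 3 µM dextromethorphan (2D6), 2.5 µM midazolam (3A4). Compound in 0.1 M potassium phosphate pH 7.4 preincubated 10 min at 37 °C; NADPH added, reaction 6 min at 37 °C.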

hERG (KCNH2) = hERG (KCNH2) (Homo sapiens, UniProt Q12809); experiment: Inhibition of human ERG expressed in HEK293 cells assessed as change in tail current at 11 uM by manual patch clamp assay relative to control; assay type: cell-based; settings: HEK293 cells that express hERG
hERG (KCNH2), sequence (Q12809 whole entry, the tested form may be a part): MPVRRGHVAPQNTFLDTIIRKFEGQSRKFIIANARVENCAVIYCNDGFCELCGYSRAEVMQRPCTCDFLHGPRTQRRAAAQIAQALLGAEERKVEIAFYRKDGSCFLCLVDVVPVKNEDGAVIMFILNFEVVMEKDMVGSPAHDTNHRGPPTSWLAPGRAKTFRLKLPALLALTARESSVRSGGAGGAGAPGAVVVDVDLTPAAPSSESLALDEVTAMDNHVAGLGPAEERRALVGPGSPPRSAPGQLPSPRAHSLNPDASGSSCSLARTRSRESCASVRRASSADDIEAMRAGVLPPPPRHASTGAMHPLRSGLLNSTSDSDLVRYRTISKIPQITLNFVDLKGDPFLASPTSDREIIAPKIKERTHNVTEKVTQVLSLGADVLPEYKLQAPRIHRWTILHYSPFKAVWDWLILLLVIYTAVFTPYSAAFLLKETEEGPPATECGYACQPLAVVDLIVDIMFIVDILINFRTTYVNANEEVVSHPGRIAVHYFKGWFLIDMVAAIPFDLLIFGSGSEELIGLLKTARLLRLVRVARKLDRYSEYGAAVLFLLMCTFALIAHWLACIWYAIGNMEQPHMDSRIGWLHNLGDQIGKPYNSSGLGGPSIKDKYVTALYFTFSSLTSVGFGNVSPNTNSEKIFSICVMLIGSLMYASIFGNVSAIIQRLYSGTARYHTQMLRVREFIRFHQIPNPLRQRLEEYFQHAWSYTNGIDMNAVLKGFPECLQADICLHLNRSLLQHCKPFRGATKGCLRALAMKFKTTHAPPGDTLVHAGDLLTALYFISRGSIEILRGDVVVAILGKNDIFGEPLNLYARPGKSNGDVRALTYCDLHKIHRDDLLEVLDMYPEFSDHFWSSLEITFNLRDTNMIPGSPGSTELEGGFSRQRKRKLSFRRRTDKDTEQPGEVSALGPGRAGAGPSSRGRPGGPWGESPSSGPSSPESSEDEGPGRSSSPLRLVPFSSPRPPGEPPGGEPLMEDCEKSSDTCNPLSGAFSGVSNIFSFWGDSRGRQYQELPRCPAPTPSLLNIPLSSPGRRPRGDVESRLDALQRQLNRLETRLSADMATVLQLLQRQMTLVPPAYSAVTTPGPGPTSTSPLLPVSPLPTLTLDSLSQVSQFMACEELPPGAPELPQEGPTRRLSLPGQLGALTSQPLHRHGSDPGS
How it was run: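 Whole-cell manual patch clamp on HEK293 cells stably expressing human ERG, at room temperature (20-22 °C) in a perfusion chamber. Change in hERG tail current amplitude during the hyperpolarizing step measured with escalating compound concentrations.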

[9] = biological target: T1, Polyunsaturated fatty acid 5-lipoxygenase (Homo sapiens) (UniProt P09917); experiment: Inhibition of 5-LO (unknown origin) at 10 uM relative to control
T1 sequence (whole entry): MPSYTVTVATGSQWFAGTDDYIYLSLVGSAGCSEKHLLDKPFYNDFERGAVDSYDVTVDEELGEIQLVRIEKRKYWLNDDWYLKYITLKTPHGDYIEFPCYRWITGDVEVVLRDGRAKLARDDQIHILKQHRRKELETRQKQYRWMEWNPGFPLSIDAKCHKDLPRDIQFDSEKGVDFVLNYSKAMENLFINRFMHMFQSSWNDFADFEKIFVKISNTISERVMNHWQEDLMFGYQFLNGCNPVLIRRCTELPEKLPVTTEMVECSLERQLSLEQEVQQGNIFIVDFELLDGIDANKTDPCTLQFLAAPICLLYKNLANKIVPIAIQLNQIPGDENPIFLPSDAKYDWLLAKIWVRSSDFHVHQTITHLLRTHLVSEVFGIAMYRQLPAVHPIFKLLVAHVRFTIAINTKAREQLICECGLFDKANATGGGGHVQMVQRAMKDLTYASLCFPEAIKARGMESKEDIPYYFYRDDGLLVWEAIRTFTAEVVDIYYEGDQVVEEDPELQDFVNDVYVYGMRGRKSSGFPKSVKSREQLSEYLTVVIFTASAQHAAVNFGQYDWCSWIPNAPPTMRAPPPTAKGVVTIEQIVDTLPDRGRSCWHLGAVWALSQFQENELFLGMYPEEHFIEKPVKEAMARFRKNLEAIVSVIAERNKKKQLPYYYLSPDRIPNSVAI

[10] = biological target: T2, Cytosolic phospholipase A2 (Homo sapiens) (UniProt P47712); experiment: Inhibition of phospholipase A2 (unknown origin) at 10 uM relative to control
T2 sequence (whole entry): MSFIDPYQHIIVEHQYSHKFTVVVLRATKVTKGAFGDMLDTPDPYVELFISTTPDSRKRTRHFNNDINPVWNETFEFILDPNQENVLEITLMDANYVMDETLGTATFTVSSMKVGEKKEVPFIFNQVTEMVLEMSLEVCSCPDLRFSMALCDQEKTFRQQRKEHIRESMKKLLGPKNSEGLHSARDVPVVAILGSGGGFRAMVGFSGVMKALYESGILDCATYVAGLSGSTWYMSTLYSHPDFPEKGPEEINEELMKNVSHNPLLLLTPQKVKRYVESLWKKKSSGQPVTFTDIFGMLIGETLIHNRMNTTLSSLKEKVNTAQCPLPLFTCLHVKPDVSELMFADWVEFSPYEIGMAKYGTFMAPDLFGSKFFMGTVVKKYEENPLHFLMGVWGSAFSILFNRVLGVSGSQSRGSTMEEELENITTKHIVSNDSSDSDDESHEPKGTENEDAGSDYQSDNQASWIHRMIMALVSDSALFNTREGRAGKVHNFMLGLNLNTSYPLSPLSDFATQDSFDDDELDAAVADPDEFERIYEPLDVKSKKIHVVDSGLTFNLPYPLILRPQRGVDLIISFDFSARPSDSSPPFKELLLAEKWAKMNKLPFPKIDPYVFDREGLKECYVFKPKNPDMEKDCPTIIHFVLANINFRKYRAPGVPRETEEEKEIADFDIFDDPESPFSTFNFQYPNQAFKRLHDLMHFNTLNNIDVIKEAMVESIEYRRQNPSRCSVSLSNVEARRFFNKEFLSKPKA

fraction unbound [1]: 0.047
efflux ratio [2]: 1.9
fold induction at 2 h (CYP3A4): 2
Vd [3]: 0.9 L/kg
MRT [4]: 23 h
CL (Cynomolgus monkey): 3.6%
bioavailability [5]: 45%
concentration at 2 h [6]: 152 µM
IC50 (Cytochrome P450 2C9): > 30 µM
inhibition [9]: < 50%
inhibition [10]: < 50%
Structure (SMILES): CN(C)C(=O)Cn1cc(-c2nc([C@@](C)(c3ccc(-c4cnc(N)nc4)cc3)C3CC3)no2)cn1 [BI 665915]
Activity (Mus musculus [7]): 110.6%
Activity (Mus musculus [8]): 5.1%
inhibition at 11 µM (hERG (KCNH2)): 11%
